Measured values as given in ChEMBL document CHEMBL3853298, “Total synthesis and in vitro bioevaluation of clavaminols A, C, H & deacetyl clavaminol H as potential chemotherapeutic and antibiofilm agents” (Eur J Med Chem, 2016).
≈ marks a conversion by molar mass, not a printed value.

Legend:
Format in all cases: functional
Staphylococcus aureus [1] = assay: Bactericidal activity against Staphylococcus aureus MLS16 MTCC 2940 after 24 hrs; conditions: MLS16 MTCC 2940, 24 h
Outline: (§1)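 Broth macrodilution in Mueller Hinton broth, compound serially diluted from 150 down to 0. Overnight bacterial culture added to a final 1.5 × 10^8 CFU/mL (0.5 McFarland), 24 h at 37 °C. Suspension then subcultured onto Mueller Hinton agar for 24 h at 37 °C. MBC is the lowest concentration killing the strain. Duplicates.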

Micrococcus luteus [2] = assay: Bactericidal activity against Micrococcus luteus MTCC 2470 after 24 hrs; conditions: MTCC 2470, 24 h; outline: as §1
Raoultella planticola [3] = assay: Bactericidal activity against Klebsiella planticola MTCC 530 after 24 hrs; conditions: MTCC 530, 24 h; outline: as §1
Escherichia coli [4] = assay: Bactericidal activity against Escherichia coli MTCC 739 after 24 hrs; conditions: MTCC 739, 24 h; outline: as §1
Pseudomonas aeruginosa [5] = assay: Bactericidal activity against Pseudomonas aeruginosa MTCC 2453 after 24 hrs; conditions: MTCC 2453, 24 h; outline: as §1
Candida albicans [6] = assay: Fungicidal activity against Candida albicans MTCC 183 after 24 hrs; conditions: MTCC 183, 24 h
Outline: (§2)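 Candida grown overnight in Mueller Hinton broth. Compound serially diluted in the same broth from 150 to 0 and inoculated to a final 1.5 × 10^8 CFU/mL (0.5 McFarland), then 24 h at 37 °C. Tube contents plated onto Mueller Hinton agar for 24 h at 37 °C. MFC is the lowest concentration killing the yeast. Duplicates.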

Candida albicans [7] = assay: Fungicidal activity against Candida albicans MTCC 227 after 24 hrs; conditions: MTCC 227, 24 h; outline: as §2
Candida albicans [8] = assay: Fungicidal activity against Candida albicans MTCC 854 after 24 hrs; conditions: MTCC 854, 24 h; outline: as §2
Candida albicans [9] = assay: Fungicidal activity against Candida albicans MTCC 1637 after 24 hrs; conditions: MTCC 1637, 24 h; outline: as §2
Candida albicans [10] = assay: Fungicidal activity against Candida albicans MTCC 3017 after 24 hrs; conditions: MTCC 3017, 24 h; outline: as §2
Candida albicans [11] = assay: Fungicidal activity against Candida albicans MTCC 3018 after 24 hrs; conditions: MTCC 3018, 24 h; outline: as §2
Candida albicans [12] = assay: Fungicidal activity against Candida albicans MTCC 3958 after 24 hrs; conditions: MTCC 3958, 24 h; outline: as §2
Candida albicans [13] = assay: Fungicidal activity against Candida albicans MTCC 4748 after 24 hrs; conditions: MTCC 4748, 24 h; outline: as §2
Candida albicans [14] = assay: Fungicidal activity against Candida albicans MTCC 7315 after 24 hrs; conditions: MTCC 7315, 24 h; outline: as §2
Candida parapsilosis = assay: Fungicidal activity against Candida parapsilosis MTCC 1744 after 24 hrs; conditions: Lodderomyces parapsilosis, MTCC 1744, 24 h
Outline: (§3)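 Broth dilution in Mueller Hinton broth with serial compound concentrations from […]. Overnight Candida cultures added to a final 1.5 × 10^8 CFU/mL (0.5 McFarland). Incubated 24 h at 37 °C, then 10 µL of each tube plated on Mueller Hinton agar for 24 h at 37 °C. MFC taken as the lowest concentration that kills the strain. Run in duplicate.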

[Candida] aaseri = Fungicidal activity against Candida aaseri MTCC 1962 after 24 hrs; conditions: Yamadazyma aaseri, MTCC 1962, 24 h; outline: as §2
Nakaseomyces glabratus = assay: Fungicidal activity against Candida glabrata MTCC 3019 after 24 hrs; conditions: MTCC 3019, 24 h; outline: as §2
Pichia kudriavzevii = assay: Fungicidal activity against Candida krusei MTCC 3020 after 24 hrs; conditions: MTCC 3020, 24 h; outline: as §3
Pichia sporocuriosa = assay: Fungicidal activity against Issatchenkia hanoiensis MTCC 4755 after 24 hrs; conditions: MTCC 4755, 24 h; outline: as §3
Staphylococcus aureus [15] = assay: Antibiofilm activity against Staphylococcus aureus MTCC 96 incubated for 24 hrs under static condition by crystal violet staining-based assay
Outline: (§4)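 Strains grown overnight in tryptone soy broth with 0.5% glucose. Compound (250 to 0) mixed with inoculum at 5 × 10^5 CFU/mL in polystyrene microtiter plates. Non-adherent cells washed off with PBS; wells stained with 0.1% crystal violet, dye solubilised in 95% ethanol, absorbance read at 540 nm. IC50 for 50% biofilm inhibition taken from dose-response curves. Triplicates, mean ± S.D.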

Bacillus subtilis = assay: Antibiofilm activity against Bacillus subtilis MTCC 121 incubated for 24 hrs under static condition by crystal violet staining-based assay; outline: as §4
Staphylococcus aureus [16] = assay: Antibiofilm activity against Staphylococcus aureus MLS16 MTCC 2940 incubated for 24 hrs under static condition by crystal violet staining-based assay; outline: as §4
Micrococcus luteus [17] = assay: Antibiofilm activity against Micrococcus luteus MTCC 2470 incubated for 24 hrs under static condition by crystal violet staining-based assay; outline: as §4
Raoultella planticola [18] = assay: Antibiofilm activity against Klebsiella planticola MTCC 530 incubated for 24 hrs under static condition by crystal violet staining-based assay; outline: as §4
Escherichia coli [19] = assay: Antibiofilm activity against Escherichia coli MTCC 739 incubated for 24 hrs under static condition by crystal violet staining-based assay; outline: as §4
Pseudomonas aeruginosa [20] = assay: Antibiofilm activity against Pseudomonas aeruginosa MTCC 2453 incubated for 24 hrs under static condition by crystal violet staining-based assay; outline: as §4

Q: Which results are given for `CCCCCCCCC[C@H](O)[C@H](N)CO`?
A: MBC (Staphylococcus aureus [1]): 7.8 µg/mL (≈ 35.9 µM); MBC (Micrococcus luteus [2]): 7.8 µg/mL (≈ 35.9 µM); MBC (Raoultella planticola [3]): 31.2 µg/mL (≈ 144 µM); MBC (Escherichia coli [4]): 15.6 µg/mL (≈ 71.8 µM); MBC (Pseudomonas aeruginosa [5]): 15.6 µg/mL (≈ 71.8 µM); MFC (Candida albicans [6]): 15.6 µg/mL (≈ 71.8 µM); MFC (Candida albicans [7]): 31.2 µg/mL (≈ 144 µM); MFC (Candida albicans [8]): 15.6 µg/mL (≈ 71.8 µM); MFC (Candida albicans [9]): 15.6 µg/mL (≈ 71.8 µM); MFC (Candida albicans [10]): 31.2 µg/mL (≈ 144 µM); MFC (Candida albicans [11]): 15.6 µg/mL (≈ 71.8 µM); MFC (Candida albicans [12]): 15.6 µg/mL (≈ 71.8 µM); MFC (Candida albicans [13]): 31.2 µg/mL (≈ 144 µM); MFC (Candida albicans [14]): 62.5 µg/mL (≈ 288 µM); MFC (Candida parapsilosis): 62.5 µg/mL (≈ 288 µM); MFC ([Candida] aaseri): 31.2 µg/mL (≈ 144 µM); MFC (Nakaseomyces glabratus): 15.6 µg/mL (≈ 71.8 µM); MFC (Pichia kudriavzevii): 15.6 µg/mL (≈ 71.8 µM); MFC (Pichia sporocuriosa): 31.2 µg/mL (≈ 144 µM); IC50 (Staphylococcus aureus [15]): 4.5 µg/mL (≈ 20.7 µM); IC50 (Bacillus subtilis): 2.6 µg/mL (≈ 12 µM); IC50 (Staphylococcus aureus [16]): 2.1 µg/mL (≈ 9.66 µM); IC50 (Micrococcus luteus [17]): 2.3 µg/mL (≈ 10.6 µM); IC50 (Raoultella planticola [18]): 9.2 µg/mL (≈ 42.3 µM); INH (Escherichia coli [19]): 4.6 µg/mL; INH (Pseudomonas aeruginosa [20]): 3.9 µg/mL
